Compound activity: PubChem BioAssay, Broad Institute
DENV2 CPE rescue – inhibitors of DENV2 cytopathic effect, primary screen, cell-based, plate reader, single concentration | DENV2-infected cells, cytopathic effect rescue | CPE inhibition, % at 9.99 µM | 350,000 compounds, 1.7% hits | AID 651640, 2012; in the data active = CPE inhibition above about 20%, passing the limit was not always enough; tested in BHK-21 cells;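 note: 0% = median of neutral control wells and 100% = median of positive control wells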
C2C12 statin – suppressors of statin myotoxicity in C2C12 myotubes, primary screen, cell-based, single point, plate reader. 330,000 compounds, 0.78% hits. rescue of ATP level, % at 7.49 µM. C2C12 myotubes + simvastatin, ATP luminescence, 48 h; scaled: DMSO 0, geranylgeraniol control 100. AID 602340, 2012;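 active = mean ATP rescue above about 67%, or every replicate alone reaching that limit, limit read from the data, passing the limit was not always enough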;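 note: myotubes were challenged with 10 µM simvastatin during compound exposure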
E-sel inducer – E-selectin induction in HUVECs, primary screen, imaging, HUVEC, immunofluorescence imaging, single point; normalized: neutral wells 0, TNF-alpha wells 100; activation, % at 7.58 µM; 260,000 compounds, 0.37% hits; AID 686992, 2013;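 active = mean E-selectin-positive cell signal at least 10% of the positive control, reached in at least 60% of replicates, without over 20% cell loss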
Target sequence (P16581 whole entry, looked up): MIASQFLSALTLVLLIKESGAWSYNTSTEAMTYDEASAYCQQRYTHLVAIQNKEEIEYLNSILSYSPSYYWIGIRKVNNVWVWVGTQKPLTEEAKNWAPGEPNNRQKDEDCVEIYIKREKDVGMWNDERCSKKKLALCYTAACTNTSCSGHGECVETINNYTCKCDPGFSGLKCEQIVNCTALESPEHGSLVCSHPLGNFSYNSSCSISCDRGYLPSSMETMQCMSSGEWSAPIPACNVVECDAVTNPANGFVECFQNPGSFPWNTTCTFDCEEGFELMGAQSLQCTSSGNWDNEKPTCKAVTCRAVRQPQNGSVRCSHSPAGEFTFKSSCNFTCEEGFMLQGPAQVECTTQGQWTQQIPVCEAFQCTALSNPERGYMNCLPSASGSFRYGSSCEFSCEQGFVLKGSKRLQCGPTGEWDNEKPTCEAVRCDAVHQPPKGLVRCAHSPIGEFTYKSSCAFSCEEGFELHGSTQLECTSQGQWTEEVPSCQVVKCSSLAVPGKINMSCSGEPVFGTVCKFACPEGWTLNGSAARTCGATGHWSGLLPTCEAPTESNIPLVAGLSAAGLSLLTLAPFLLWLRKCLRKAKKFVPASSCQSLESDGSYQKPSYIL
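Read-out: % PE-positive cells | Test system: HUVEC | Doses: One compound dose added by pin transfer | Buffer or medium: EGM-2 over gelatin coat | Signal: Immunofluorescence imaging | Benchmarks: TNF-alpha, DMSO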
The depositor's hits bear a star; ! = not active in a repeat. The list is not random: actives were taken first. Their share in the collection is about 2.2%.

O=S(=O)(c1ccccc1F)N1CC[C@@H]2[C@H](CO)Nc3ccc(-c4ccccc4F)cc3[C@@H]21 was read as DENV2 CPE rescue -25, C2C12 statin -30 and E-sel inducer 0.
`Cc1ccc(S(=O)(=O)N2C[C@@H](O)COC[C@H]3O[C@@H](CC(=O)NCCN4CCCCC4)CC[C@@H]32)cc1` gave DENV2 CPE rescue 67*, C2C12 statin 6 and E-sel inducer 0.
For N#C[C@H]1[C@@H](c2ccc(C#CC3(O)CCCC3)cc2)[C@H](CO)N1C(=O)C1CC1 the results were DENV2 CPE rescue 14, C2C12 statin -26 and E-sel inducer 0.
`COCC(=O)N(C)C[C@@H]1Oc2cc(C#CCC3CCCC3)ccc2S(=O)(=O)N([C@@H](C)CO)C[C@H]1C` gave DENV2 CPE rescue -1, C2C12 statin 9 and E-sel inducer 0.
For C[C@@H]1CN([C@@H](C)CO)C(=O)c2cc(C#CC3CC3)cnc2O[C@@H]1CN(C)C(=O)c1ccccc1 the results were DENV2 CPE rescue 14, C2C12 statin -7 and E-sel inducer 97*.
CC(C)NC(=O)N1[C@@H](CO)[C@@H]2c3ccccc3N(C(=O)Nc3ccc(Cl)cc3)C[C@@H]21 was read as DENV2 CPE rescue -3, C2C12 statin 38 and E-sel inducer 1.
Screening O=C(C[C@@H]1CC[C@H]2[C@@H](COC[C@H](O)CN2C(=O)Nc2cccc(Cl)c2)O1)N1CCCCC1 returned DENV2 CPE rescue -3, C2C12 statin -23 and E-sel inducer 0.
For COc1ccc(NC(=O)Nc2ccc3c(c2)C(=O)N([C@H](C)CO)C[C@H](C)[C@H](CN(C)S(=O)(=O)c2ccccc2)OCCCC[C@H](C)O3)cc1 the results were DENV2 CPE rescue -6.
`Cn1ncc(C#N)c1/N=C/N1CCOCC1` gave C2C12 statin 117* and E-sel inducer 1.
Screening CCCN1C[C@H](C)[C@H](OC)CN(C)C(=O)c2ccc(NC(=O)C3CCOCC3)cc2OC[C@H]1C returned DENV2 CPE rescue 9, C2C12 statin 6 and E-sel inducer 2.
For COc1ccc2c3c([nH]c2c1)[C@@H](CO)N(S(=O)(=O)c1ccc(C)cc1)CC31CN(Cc2ccccc2)C1 the results were DENV2 CPE rescue 2 and E-sel inducer 0.
Screening C/C=C/c1ccc2c(c1)O[C@@H](CN(C)C(=O)c1cnccn1)[C@@H](C)CN([C@H](C)CO)S2(=O)=O returned C2C12 statin 7 and E-sel inducer 0.
For C[C@H](CO)N1C[C@H](C)[C@H](CN(C)S(=O)(=O)c2ccc(F)cc2)OCCCC[C@H](C)Oc2ccc(NC(=O)Nc3ccc(C(F)(F)F)cc3)cc2C1=O the results were DENV2 CPE rescue -1.
Screening C[C@H](CO)N1C[C@H](C)[C@@H](CN(C)C(=O)CCCN(C)C)OCCCC[C@H](C)Oc2ccc(NS(=O)(=O)c3cccs3)cc2C1=O returned DENV2 CPE rescue -5 and E-sel inducer 0.
For CC(C)(C)c1ccc(C(=O)Nc2cccc3ncccc23)cc1 the results were DENV2 CPE rescue -7, C2C12 statin 7 and E-sel inducer 0.
Screening COCCOC(=O)N1C(=O)[C@@]2(c3cc(C#Cc4ccc(OC)cc4)ccc31)[C@H](c1ccccc1OCCO)N1[C@H](c3ccccc3)[C@H](c3ccccc3)OC(=O)[C@H]1[C@@H]2C(=O)NC[C@H](O)c1ccccc1 returned DENV2 CPE rescue 4.
Screening CCCCNS(=O)(=O)c1ccc(S(=O)(=O)NCc2ccncc2)cc1 returned DENV2 CPE rescue -5 and C2C12 statin 1.
O=C(N[C@@H]1C[C@@H]2O[C@H](CO)CC[C@@H]2O[C@@H]1CCc1ccc(C#Cc2ccccc2)cc1)c1ccccn1 was read as DENV2 CPE rescue 3.
For C[C@H](CO)N1C[C@H](C)[C@@H](CN(C)Cc2ccc(C(=O)O)cc2)Oc2c(NS(C)(=O)=O)cccc2C1=O the results were DENV2 CPE rescue inconclusive and C2C12 statin -36.
Screening O=C(CN1CCOCC1)NCC[C@@H]1CC[C@H](NC(=O)Nc2ccc(C(F)(F)F)cc2)[C@H](CO)O1 returned C2C12 statin 6 and E-sel inducer 0.
Screening OC[C@H]1Nc2ccc(-c3ccc(F)cc3)cc2[C@H]2[C@@H]1CCN2Cc1ccc(F)cc1 returned DENV2 CPE rescue -27 and C2C12 statin 29.
COCC(=O)N1CCCCN2[C@@H](CO)[C@@H](c3ccc(-c4ccccc4)cc3)[C@@H]2C1 was read as DENV2 CPE rescue -1 and E-sel inducer 0.
For C=CC[C@@]1(C(=O)OC)N=C(c2ccc(OCCCO)cc2)O[C@@H]1c1ccccc1 the results were DENV2 CPE rescue 18.
CCOc1ccc(S(=O)(=O)NN)cc1 was read as C2C12 statin 96*.
Screening C[C@@H]1CN([C@H](C)CO)S(=O)(=O)c2ccc(-c3ccc(C(=O)N(C)C)cc3)cc2O[C@H]1CN(C)C(=O)C1CCC1 returned DENV2 CPE rescue 11, C2C12 statin 2 and E-sel inducer 0.
Screening CCNC(=O)C[C@H]1CC[C@@H]2[C@H](COC[C@H](O)CN2C(=O)C2CCCC2)O1 returned DENV2 CPE rescue -8, C2C12 statin 1 and E-sel inducer 1.
For C=CCn1c(=O)c(C(=O)Nc2cccnc2)c(O)c2ccccc21 the results were C2C12 statin 96*.
Screening CC(=O)NC[C@H]1[C@@H](c2ccc(-c3ccccc3)cc2)[C@H](CO)N1C(=O)C1CCC1 returned DENV2 CPE rescue -7, C2C12 statin 3 and E-sel inducer 0.
For O=C(NC1CC1)c1cccc(NC(=O)c2cc(S(=O)(=O)N3CCOCC3)ccc2Cl)c1 the results were DENV2 CPE rescue 94* and C2C12 statin 5.
CC(C)CCN1C(=O)c2cccc3c(N)ccc(c23)C1=O was read as DENV2 CPE rescue 5 and E-sel inducer 26*.
For C[C@@H]1CN([C@@H](C)CO)C(=O)c2cc(N(C)C)ccc2O[C@H]1CN(C)C(=O)Nc1cccc2ccccc12 the results were DENV2 CPE rescue 0, C2C12 statin 45 and E-sel inducer -8.
For COc1ccccc1-n1c(C)cc(SC)c(C(C)=O)c1=S the results were C2C12 statin 98*.
`COCC#Cc1cnc2c(c1)C(=O)N([C@H](C)CO)C[C@@H](C)[C@H](CN(C)C(=O)c1cccnc1)O2` gave DENV2 CPE rescue -2, C2C12 statin 0 and E-sel inducer 0.
O=C(c1cccc(F)c1)N1CC2(C1)[C@@H](c1ccccc1)[C@@H](CO)N2C(=O)C1CCCC1 was read as DENV2 CPE rescue 78* and E-sel inducer 0.
For COc1ccc(S(=O)(=O)N(C)C[C@@H]2Oc3ccc(NS(=O)(=O)c4c(C)noc4C)cc3CC(=O)N([C@H](C)CO)C[C@H]2C)cc1 the results were DENV2 CPE rescue 2, C2C12 statin -12 and E-sel inducer 0.
`CC(Sc1nc2cc(Cl)ccc2s1)C(=O)Nc1cccc(S(=O)(=O)N2CCOCC2)c1` (centres undefined) gave DENV2 CPE rescue 33*.
C[C@@H]1CCCCO[C@H](CN(C)S(=O)(=O)c2ccccc2)[C@@H](C)CN([C@H](C)CO)C(=O)c2cc(NS(=O)(=O)c3ccccc3)ccc2O1 was read as DENV2 CPE rescue -1 and E-sel inducer 0.
CC(=O)Nc1cccc2ncccc12 was read as DENV2 CPE rescue 32*.
